Activity calls are given as the source filed them. The calls are words filed in the database; no cut-off is given here.
How the values were obtained:
[1] = tested on: A-431; experiment: Cytotoxicity against human A431 cells over expressing EGFR assessed as reduction in cell viability after 72 hrs by sulforhodamine B assay; format: functional, cell-based; conditions: A-431, 72 h
Outline: (§1)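 Cells seeded and grown 24 h, then exposed to 0.1% DMSO vehicle or 0.3125-20 μM compound for 72 h. Fixed with ice-cold 50% TCA (1 h, 4 °C), stained with 0.4% SRB 30 min at room temperature, dye solubilized in 10 mM tris base pH 10.5, OD read at 560 nm. Survival fraction = OD treated/OD vehicle; IC50 from triplicates of at least two independent experiments, mean ± SD.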

[2] = tested on: MDA-MB-361; experiment: Cytotoxicity against human MDA-MB-361 cells over expressing HER2 assessed as reduction in cell viability after 72 hrs by sulforhodamine B assay; format: functional, cell-based; conditions: MDA-MB-361, 72 h; outline: as §1
[3] = tested on: SK-BR-3; experiment: Cytotoxicity against human SKBR3 cells over expressing HER2 assessed as reduction in cell viability after 72 hrs by sulforhodamine B assay; format: functional, cell-based; conditions: SK-BR-3, 72 h; outline: as §1
[4] = tested on: NCI-H1975; experiment: Cytotoxicity against human NCI-H1975 cells harboring EGFR T790M mutant assessed as reduction in cell viability after 72 hrs by sulforhodamine B assay; format: functional, cell-based; conditions: NCI-H1975, 72 h; outline: as §1
[5] = molecular target: T1, Epidermal growth factor receptor (Homo sapiens, UniProt P00533); experiment: Inhibition of recombinant human C-terminal His-tagged/N-terminal GST-tagged EGFR (668 to 1210 residues) expressed in baculovirus infected Sf9 cells using Poly-(Glu, Tyr) as substrate measured after 45 minutes by Kinase-Glo luminescent assay
[6] = molecular target: T2, Receptor tyrosine-protein kinase erbB-2 (Homo sapiens, UniProt P04626); experiment: Inhibition of recombinant human N-terminal GST-tagged HER2 (679 to 1255 residues) expressed in baculovirus infected Sf9 cells using Poly-(Glu, Tyr) as substrate measured after 45 minutes by Kinase-Glo luminescent assay
[7] = molecular target: T1, Epidermal growth factor receptor; experiment: Inhibition of EGF-induced EGFR phosphorylation at Y1068 residues in EGFR over-expressing human A431 cells pretreated for 3 hrs followed by EGF-stimulation and measured after 10 mins by Western blot analysis
Outline: (§2)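 Overnight serum-starved A431 cells given indicated concentrations for 3 h, then 50 ng/ml EGF for 10 min. HEPES-buffer lysates resolved on 12% SDS-PAGE, transferred to nitrocellulose, blocked in 5% milk/TBST, probed with primary and HRP secondary antibodies, chemiluminescence read-out.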

[8] = molecular target: T1, Epidermal growth factor receptor; experiment: Inhibition of EGF-induced EGFR signalling in EGFR over-expressing human A431 cells assessed as reduction in AKT phosphorylation at S473 residue at 5 to 20 uM pretreated for 3 hrs followed by EGF-stimulation and measured after 10 mins by Western blot analysis; outline: as §2
[9] = molecular target: T1, Epidermal growth factor receptor; experiment: Inhibition of EGF-induced EGFR signalling in EGFR over-expressing human A431 cells assessed as reduction in p70S6K phosphorylation at T389 residue at 5 to 20 uM pretreated for 3 hrs followed by EGF-stimulation and measured after 10 mins by Western blot analysis; outline: as §2
[10] = molecular target: T1, Epidermal growth factor receptor; experiment: Inhibition of EGF-induced EGFR signalling in EGFR over-expressing human A431 cells assessed as reduction in ribosomal S6 phosphorylation at S235/236 residue at 5 to 20 uM pretreated for 3 hrs followed by EGF-stimulation and measured after 10 mins by Western blot analysis; outline: as §2
[11] = molecular target: T2, Receptor tyrosine-protein kinase erbB-2; experiment: Inhibition of HER2 signalling in HER2 over-expressing human SKBR3 cells assessed as reduction in AKT phosphorylation at S473 residue at 2.5 to 10 uM after 72 hrs by Western blot analysis
Outline: (§3)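 SKBr3 cells (DMEM, 10% FBS) treated 72 h at indicated concentrations. HEPES-buffer lysates on 12% SDS-PAGE, nitrocellulose transfer, 5% milk/TBST block, immunoblotted for AKT/mTOR/S6 with HRP secondary and chemiluminescence; β-actin loading control.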

[12] = molecular target: T2, Receptor tyrosine-protein kinase erbB-2; experiment: Inhibition of HER2 signalling in HER2 over-expressing human SKBR3 cells assessed as reduction in mTOR phosphorylation at S2448 residue at 2.5 to 10 uM after 72 hrs by Western blot analysis; outline: as §3
[13] = molecular target: T2, Receptor tyrosine-protein kinase erbB-2; experiment: Inhibition of HER2 signalling in HER2 over-expressing human SKBR3 cells assessed as reduction in S6 phosphorylation at S235/236 residue at 2.5 to 10 uM after 72 hrs by Western blot analysis; outline: as §3
[14] = tested on: MDA-MB-361; experiment: Induction of apoptosis in human MDA-MB-361 cells after 24 hrs by Annexin-V-FITC/propidium iodide staining based flow cytometry; format: functional, cell-based
[15] = molecular target: T1, Epidermal growth factor receptor; experiment: Inhibition of EGF-induced EGFR signalling in EGFR over-expressing human A431 cells assessed as reduction in AKT phosphorylation at S473 residue at 2.5 to 10 uM pretreated for 3 hrs followed by EGF-stimulation and measured after 10 mins by Western blot analysis; outline: as §2
[16] = molecular target: T1, Epidermal growth factor receptor; experiment: Inhibition of EGF-induced EGFR signalling in EGFR over-expressing human A431 cells assessed as reduction in p70S6K phosphorylation at T389 residue at 2.5 to 10 uM pretreated for 3 hrs followed by EGF-stimulation and measured after 10 mins by Western blot analysis; outline: as §2
[17] = molecular target: T1, Epidermal growth factor receptor; experiment: Inhibition of EGF-induced EGFR signalling in EGFR over-expressing human A431 cells assessed as reduction in ribosomal S6 phosphorylation at S235/236 residue at 2.5 to 10 uM pretreated for 3 hrs followed by EGF-stimulation and measured after 10 mins by Western blot analysis; outline: as §2
[18] = tested on: NCI-H1975; experiment: Induction of apoptosis in human NCI-H1975 cells harboring EGFR T790M mutant assessed as increase in apoptotic cells at 2.5 to 10 uM after 72 hrs by Annexin-V-FITC/propidium iodide staining based flow cytometry; format: functional, cell-based
[19] = tested on: NCI-H1975; experiment: Induction of apoptosis in human NCI-H1975 cells harboring EGFR T790M mutant assessed as increase in necrotic cells at 2.5 to 10 uM after 72 hrs by Annexin-V-FITC/propidium iodide staining based flow cytometry; format: functional, cell-based
Outline: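 NCI-H1975 cells grown in RPMI-1640 with 2 mM L-glutamine and 10% FBS, exposed 72 h to indicated concentrations. Harvested, ethanol-fixed on ice, PI-stained overnight at 4 °C. Flow cytometry on 20 000 cells/sample gave percent live, early apoptotic and late apoptotic/necrotic cells.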

[20] = tested on: Epidermal growth factor receptor (Homo sapiens), P00533 [T790M]; experiment: Inhibition of EGFR T790M mutant in human NCI-H1975 cells assessed as reduction in AKT phosphorylation at S473 residue after 72 hrs by Western blot analysis; format: cell-based
Outline: (§4)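 Unstimulated NCI-H1975 cells exposed to indicated concentrations for 72 h. Lysates in HEPES buffer run on 12% SDS-PAGE, blotted to nitrocellulose and probed for AKT/S6K/S6 signalling with chemiluminescent detection; β-actin loading control.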

[21] = tested on: Epidermal growth factor receptor (Homo sapiens), P00533 [T790M]; experiment: Inhibition of EGFR T790M mutant in human NCI-H1975 cells assessed as reduction in p70S6K phosphorylation at T389 residue after 72 hrs by Western blot analysis; format: cell-based; outline: as §4
[22] = tested on: Epidermal growth factor receptor (Homo sapiens), P00533 [T790M]; experiment: Inhibition of EGFR T790M mutant in human NCI-H1975 cells assessed as reduction in ribosomal S6 phosphorylation at S235/236 residue after 72 hrs by Western blot analysis; format: cell-based; outline: as §4
[23] = tested on: Epidermal growth factor receptor (Homo sapiens), P00533 [T790M]; experiment: Inhibition of EGF-induced EGFR T790M mutant phosphorylation in human NCI-H1975 cells at 2.5 to 10 uM pretreated for 2.5 hrs followed by EGF-stimulation and measured after 10 mins by Western blot analysis; format: cell-based
Outline: (§5)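 Serum-starved overnight NCI-H1975 cells preincubated 2.5 h with compound, then stimulated with 50 ng/ml EGF for 10 min. Lysed in HEPES buffer, protein quantified, 12% SDS-PAGE, nitrocellulose transfer, milk blocking, HRP secondary, chemiluminescent detection.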

[24] = tested on: Epidermal growth factor receptor (Homo sapiens), P00533 [T790M]; experiment: Inhibition of EGF-induced EGFR T790M mutant in human NCI-H1975 cells assessed as reduction in AKT phosphorylation at S473 residue at 2.5 to 10 uM pretreated for 2.5 hrs followed by EGF-stimulation and measured after 10 mins by Western blot analysis; format: cell-based; outline: as §5
[25] = tested on: Epidermal growth factor receptor (Homo sapiens), P00533 [T790M]; experiment: Inhibition of EGF-induced EGFR T790M mutant in human NCI-H1975 cells assessed as reduction in p70S6K phosphorylation at T389 residue at 2.5 to 10 uM pretreated for 2.5 hrs followed by EGF-stimulation and measured after 10 mins by Western blot analysis; format: cell-based; outline: as §5
[26] = tested on: Epidermal growth factor receptor (Homo sapiens), P00533 [T790M]; experiment: Inhibition of EGF-induced EGFR T790M mutant in human NCI-H1975 cells assessed as reduction in ribosomal S6 phosphorylation at S235/236 residue at 2.5 to 10 uM pretreated for 2.5 hrs followed by EGF-stimulation and measured after 10 mins by Western blot analysis; format: cell-based; outline: as §5

T1 sequence (P00533 whole entry, the tested form may be a part): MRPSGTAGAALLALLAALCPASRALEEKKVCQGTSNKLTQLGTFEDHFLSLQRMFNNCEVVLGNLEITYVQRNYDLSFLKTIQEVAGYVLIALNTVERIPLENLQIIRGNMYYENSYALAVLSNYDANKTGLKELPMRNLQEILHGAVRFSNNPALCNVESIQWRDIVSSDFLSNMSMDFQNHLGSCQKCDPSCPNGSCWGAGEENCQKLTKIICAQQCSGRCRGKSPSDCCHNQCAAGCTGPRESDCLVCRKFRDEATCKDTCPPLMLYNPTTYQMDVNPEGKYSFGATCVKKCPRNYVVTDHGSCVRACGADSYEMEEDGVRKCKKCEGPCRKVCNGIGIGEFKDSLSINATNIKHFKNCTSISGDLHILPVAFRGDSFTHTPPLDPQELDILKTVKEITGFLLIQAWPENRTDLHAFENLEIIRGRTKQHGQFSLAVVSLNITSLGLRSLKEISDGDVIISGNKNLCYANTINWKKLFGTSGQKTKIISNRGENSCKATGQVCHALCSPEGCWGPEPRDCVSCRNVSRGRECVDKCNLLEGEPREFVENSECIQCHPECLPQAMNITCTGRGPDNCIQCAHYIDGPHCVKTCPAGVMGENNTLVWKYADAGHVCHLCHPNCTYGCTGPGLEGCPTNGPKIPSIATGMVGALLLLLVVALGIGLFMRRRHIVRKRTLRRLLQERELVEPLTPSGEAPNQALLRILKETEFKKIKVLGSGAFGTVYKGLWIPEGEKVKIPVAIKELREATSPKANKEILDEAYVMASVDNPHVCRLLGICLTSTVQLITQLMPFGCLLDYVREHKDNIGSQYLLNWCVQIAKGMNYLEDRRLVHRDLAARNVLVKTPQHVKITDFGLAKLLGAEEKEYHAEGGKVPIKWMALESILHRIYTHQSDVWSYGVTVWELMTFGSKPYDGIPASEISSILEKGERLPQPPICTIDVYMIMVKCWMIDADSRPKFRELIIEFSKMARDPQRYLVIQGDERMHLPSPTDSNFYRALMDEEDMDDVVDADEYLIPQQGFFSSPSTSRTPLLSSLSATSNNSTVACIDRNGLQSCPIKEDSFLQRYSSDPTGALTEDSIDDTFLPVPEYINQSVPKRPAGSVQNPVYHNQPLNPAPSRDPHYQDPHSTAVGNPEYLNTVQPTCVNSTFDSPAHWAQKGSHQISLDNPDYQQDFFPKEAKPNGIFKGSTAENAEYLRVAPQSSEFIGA
Chain of Epidermal growth factor receptor (Homo sapiens), P00533 [T790M] (P00533 whole entry T790M): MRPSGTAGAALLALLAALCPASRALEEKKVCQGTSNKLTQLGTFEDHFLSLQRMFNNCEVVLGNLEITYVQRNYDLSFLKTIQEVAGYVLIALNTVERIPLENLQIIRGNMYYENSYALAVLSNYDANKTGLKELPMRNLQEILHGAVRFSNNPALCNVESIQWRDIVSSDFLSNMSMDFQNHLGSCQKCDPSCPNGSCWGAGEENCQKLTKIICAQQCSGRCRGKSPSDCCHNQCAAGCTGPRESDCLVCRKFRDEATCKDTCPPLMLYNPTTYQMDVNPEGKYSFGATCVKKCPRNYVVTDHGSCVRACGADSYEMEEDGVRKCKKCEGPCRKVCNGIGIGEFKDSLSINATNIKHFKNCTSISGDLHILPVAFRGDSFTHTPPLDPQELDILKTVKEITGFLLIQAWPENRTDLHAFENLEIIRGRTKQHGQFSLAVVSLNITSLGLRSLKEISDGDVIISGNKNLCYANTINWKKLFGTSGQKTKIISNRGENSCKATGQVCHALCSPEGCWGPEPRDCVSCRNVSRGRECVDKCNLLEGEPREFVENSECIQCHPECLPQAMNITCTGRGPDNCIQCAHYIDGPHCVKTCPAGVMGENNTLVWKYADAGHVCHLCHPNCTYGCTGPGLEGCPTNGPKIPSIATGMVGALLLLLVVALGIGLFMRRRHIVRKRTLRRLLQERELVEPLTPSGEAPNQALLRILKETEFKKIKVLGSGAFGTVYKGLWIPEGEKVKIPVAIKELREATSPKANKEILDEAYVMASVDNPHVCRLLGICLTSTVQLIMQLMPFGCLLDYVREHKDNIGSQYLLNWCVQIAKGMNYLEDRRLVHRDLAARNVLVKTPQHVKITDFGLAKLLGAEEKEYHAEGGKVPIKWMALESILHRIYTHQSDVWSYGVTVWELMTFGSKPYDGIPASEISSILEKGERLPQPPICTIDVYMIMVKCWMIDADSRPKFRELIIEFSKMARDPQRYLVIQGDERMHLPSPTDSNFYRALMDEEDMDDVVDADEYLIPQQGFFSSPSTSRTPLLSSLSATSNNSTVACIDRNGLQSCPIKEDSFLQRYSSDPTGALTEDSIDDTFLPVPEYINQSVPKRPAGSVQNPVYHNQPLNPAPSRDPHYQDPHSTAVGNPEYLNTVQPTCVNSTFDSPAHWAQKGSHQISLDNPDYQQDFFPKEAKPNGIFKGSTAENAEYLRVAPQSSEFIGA
T2 sequence (P04626 whole entry, the tested form may be a part): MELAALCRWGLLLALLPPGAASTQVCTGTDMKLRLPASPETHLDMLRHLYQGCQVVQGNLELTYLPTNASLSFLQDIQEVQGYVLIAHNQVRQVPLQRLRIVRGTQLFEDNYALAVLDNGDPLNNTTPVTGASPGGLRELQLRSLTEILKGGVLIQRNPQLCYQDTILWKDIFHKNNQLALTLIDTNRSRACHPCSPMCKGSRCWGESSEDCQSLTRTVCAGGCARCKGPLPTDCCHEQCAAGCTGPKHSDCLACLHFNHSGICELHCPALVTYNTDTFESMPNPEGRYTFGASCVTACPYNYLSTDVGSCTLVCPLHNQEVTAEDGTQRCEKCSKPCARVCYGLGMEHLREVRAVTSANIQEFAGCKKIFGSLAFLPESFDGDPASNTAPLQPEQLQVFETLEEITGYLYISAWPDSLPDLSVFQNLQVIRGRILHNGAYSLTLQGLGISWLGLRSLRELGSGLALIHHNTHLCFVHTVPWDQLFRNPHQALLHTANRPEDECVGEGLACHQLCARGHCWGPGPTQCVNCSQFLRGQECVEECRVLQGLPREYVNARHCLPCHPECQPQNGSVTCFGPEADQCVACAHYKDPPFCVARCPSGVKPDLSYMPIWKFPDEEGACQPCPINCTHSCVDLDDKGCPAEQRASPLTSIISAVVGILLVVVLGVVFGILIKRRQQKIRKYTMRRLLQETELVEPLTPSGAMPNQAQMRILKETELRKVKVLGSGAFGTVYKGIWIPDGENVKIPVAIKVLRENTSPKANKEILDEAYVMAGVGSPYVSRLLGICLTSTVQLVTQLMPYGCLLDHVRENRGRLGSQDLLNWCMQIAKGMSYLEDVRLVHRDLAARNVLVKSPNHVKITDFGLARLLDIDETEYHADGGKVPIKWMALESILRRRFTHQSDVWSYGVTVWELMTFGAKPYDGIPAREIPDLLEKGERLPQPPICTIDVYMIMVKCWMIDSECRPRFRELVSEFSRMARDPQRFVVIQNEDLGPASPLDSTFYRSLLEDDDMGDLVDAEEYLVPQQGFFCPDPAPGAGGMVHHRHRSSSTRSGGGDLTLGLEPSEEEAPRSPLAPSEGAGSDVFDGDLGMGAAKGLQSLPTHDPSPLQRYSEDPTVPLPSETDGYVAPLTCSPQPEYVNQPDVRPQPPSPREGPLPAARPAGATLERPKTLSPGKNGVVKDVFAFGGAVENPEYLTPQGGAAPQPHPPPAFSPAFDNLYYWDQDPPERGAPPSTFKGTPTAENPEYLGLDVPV

IC50 [5] [µM]	IC50 [6] [µM]	SMILES	IC50 [1] [µM]	IC50 [2] [µM]	IC50 [3] [µM]	IC50 [4] [µM]	also measured
0.0214	1.5	Nc1ccc(-c2cc3c(Nc4ccc(Oc5cccc(C(F)(F)F)c5)c(Cl)c4)ncnc3s2)cc1	11.4	5.85	6	13.9	inhibition [7]: Dose-dependent effect; inhibition [8]: Active; inhibition [9]: Active; inhibition [10]: Active
0.0477	0.879	CC(=O)Nc1ccc(-c2cc3c(Nc4ccc(Oc5cccc(C(F)(F)F)c5)c(Cl)c4)ncnc3s2)cc1	10.5	10.5	4.7	12.7	inhibition [11]: Active; inhibition [12]: Active; inhibition [13]: Active
0.0917	1.2	O=C(NCCN1CCOCC1)Nc1ccc(-c2cc3c(Nc4ccc(Oc5cccc(C(F)(F)F)c5)c(Cl)c4)ncnc3s2)cc1	1.45	3.5	4.83	4.2	Activity [14]: Dose-dependent effect; inhibition [7]: Dose-dependent effect; inhibition [15]: Active; inhibition [16]: Active; inhibition [17]: Active; Activity [18]: Active; Activity [19]: Active; inhibition [20]: Dose-dependent effect; inhibition [21]: Dose-dependent effect; inhibition [22]: Dose-dependent effect; inhibition [23]: Active; inhibition [24]: Active; inhibition [25]: Active; inhibition [26]: Active
		CS(=O)(=O)CCNCc1ccc(-c2ccc3ncnc(Nc4ccc(OCc5cccc(F)c5)c(Cl)c4)c3c2)o1	1.69	13.7	0.17	11.5	
		O=[N+]([O-])c1ccc(-c2cc3c(Nc4ccc(Oc5cccc(C(F)(F)F)c5)c(Cl)c4)ncnc3s2)cc1	1.72	3.65			
		CC(C)/C=C/C(=O)Nc1ccc(-c2cc3c(Nc4ccc(Oc5cccc(C(F)(F)F)c5)c(Cl)c4)ncnc3s2)cc1	0.23	> 20			
	19.2	CS(=O)(=O)Nc1ccc(-c2cc3c(Nc4ccc(Oc5cccc(C(F)(F)F)c5)c(Cl)c4)ncnc3s2)cc1	5.25	9.86			
		Nc1ccc(-c2cc3c(NCc4ccccc4)ncnc3s2)cc1	> 20	> 20			
		O=C(O)/C=C\C(=O)Nc1ccc(-c2cc3c(Nc4ccc(Oc5cccc(C(F)(F)F)c5)c(Cl)c4)ncnc3s2)cc1	> 20	> 20			
0.112	37.1	O=C(Nc1ccc(-c2cc3c(Nc4ccc(Oc5cccc(C(F)(F)F)c5)c(Cl)c4)ncnc3s2)cc1)NC1CC1	2.34	3.83			
		CCOC(=O)Nc1ccc(-c2cc3c(Nc4ccc(Oc5cccc(C(F)(F)F)c5)c(Cl)c4)ncnc3s2)cc1	17	> 20			
		O=[N+]([O-])c1ccc(-c2cc3c(NCc4ccccc4)ncnc3s2)cc1	4.87	> 20			
		O=[N+]([O-])c1ccc(-c2cc3c(Nc4ccc5c(cnn5Cc5ccccc5)c4)ncnc3s2)cc1	> 20	> 20			

Source: ChEMBL document CHEMBL4270530, “Surmounting the resistance against EGFR inhibitors through the development of thieno[2,3-d]pyrimidine-based dual EGFR/HER2 inhibitors” (Eur J Med Chem, 2018)
